The source made the active and inactive calls. No cut-off for these calls is given here.
Assays:
[1] = molecular target: Cholinesterase (Equus caballus) (UniProt P81908); experiment: Pseudo-irreversible inhibition of equine serum butyrylcholinesterase assessed as decarbamoylation rate using […] as substrate preincubated for 1 hr followed by 1000 fold dilution
Procedure, shortened: (§1)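 Enzyme incubated 1 h with inhibitor at a fully inhibiting concentration, then diluted 1:1000 in assay buffer. Activity measured by Ellman assay at various times after dilution, with uninhibited enzyme treated the same way as control. First-order fit of activity recovery gives k4.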

[2] = molecular target: Cholinesterase (Equus caballus) (UniProt P81908); experiment: (§2) Pseudo-irreversible inhibition of equine serum butyrylcholinesterase assessed as apparent affinity between enzyme and inhibitor at equilibrium state using p-nitrophenyl butyrate as substrate preincubated for 5 to 40 mins followed by substrate addition by double reciprocal plot analysis
[3] = molecular target: Cholinesterase (Equus caballus) (UniProt P81908); experiment: Pseudo-irreversible inhibition of equine serum butyrylcholinesterase assessed as carbamoylation rate of inhibitor from reversible enzyme inhibitor complex to carbamoylated enzyme using p-nitrophenyl butyrate as substrate preincubated for 5 to 40 mins followed by substrate addition by double reciprocal plot analysis
Acetylcholinesterase [4] = molecular target: T1, Acetylcholinesterase (Homo sapiens, UniProt P22303); experiment: Inhibition of human acetylcholinesterase using […] as substrate preincubated for 4.5 mins followed by substrate addition measured after 2.5 mins by Ellman's spectrophotometric method
T1 sequence (P22303 whole entry): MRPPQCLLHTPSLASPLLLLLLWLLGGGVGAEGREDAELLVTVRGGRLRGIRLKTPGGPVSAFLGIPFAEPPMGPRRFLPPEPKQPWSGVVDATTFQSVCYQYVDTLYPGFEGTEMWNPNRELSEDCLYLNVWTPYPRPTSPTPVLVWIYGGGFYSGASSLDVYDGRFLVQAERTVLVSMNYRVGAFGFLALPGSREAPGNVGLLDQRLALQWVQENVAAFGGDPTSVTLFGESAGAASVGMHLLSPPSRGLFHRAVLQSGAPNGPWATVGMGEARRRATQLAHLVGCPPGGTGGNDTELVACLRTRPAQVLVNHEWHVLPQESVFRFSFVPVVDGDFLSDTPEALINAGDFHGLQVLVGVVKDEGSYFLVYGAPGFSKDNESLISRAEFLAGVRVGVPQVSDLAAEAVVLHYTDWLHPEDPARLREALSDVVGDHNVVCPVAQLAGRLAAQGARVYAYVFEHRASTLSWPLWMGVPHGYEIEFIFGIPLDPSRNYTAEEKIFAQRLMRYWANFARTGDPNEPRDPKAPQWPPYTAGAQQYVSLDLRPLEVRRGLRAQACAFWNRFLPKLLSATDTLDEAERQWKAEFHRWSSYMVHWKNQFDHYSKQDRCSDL
Procedure, shortened: (§3)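 Ellman assay at 25 °C in phosphate buffer pH 8.0. Enzyme (AChE from human erythrocytes, BChE from equine or human serum; 2.5 units/mL stock with 2 mg/mL BSA) and DTNB (0.3 mM in assay) preincubated with compound from ethanol stocks (1 nM−1 mM in assay). Acetyl- or butyrylthiocholine added (452 μM in assay), absorbance at 412 nm after 2.5 min. Ethanol control, triplicates, IC50 from activity vs log concentration.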

[5] = Neurotoxicity against mouse HT22 cells assessed as cell viability at 1 and 5 uM after 24 hrs by MTT assay; type: toxicity, cell-based; settings: ht-22, 24 h
Procedure, shortened: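 HT-22 murine hippocampal cells grown in high-glucose DMEM plus 10% heat-inactivated FCS at 37 °C, 5% CO2. After 24 h culture in plates, treated 24 h with compound (DMSO ≤0.1% final) without glutamate. Viability read by MTT (3 h), SDS lysis buffer pH 4.1, absorbance at 560 nm, given as percent of untreated control.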

HT-22 [6] = experiment: Neuroprotective activity against glutamate-induced oxycytotic cell death in mouse HT22 cells assessed as cell viability at 25 uM after 24 hrs by MTT assay; type: functional, cell-based
Procedure, shortened: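 Murine hippocampal HT-22 cells in high-glucose DMEM with 10% heat-inactivated FCS, 37 °C, 5% CO2. MTT (4 mg/mL in PBS, diluted 1:10 in medium) for 3 h, lysis in 10% SDS pH 4.1, absorbance 560 nm; viability as % of untreated cells.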

HT-22 [7] = experiment: Neuroprotective activity against glutamate-induced oxycytotic cell death in mouse HT22 cells assessed as cell viability at 5 uM after 24 hrs by MTT assay; type: functional, cell-based
Procedure, shortened: (§4)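 Murine hippocampal HT-22 cells in high-glucose DMEM with 10% heat-inactivated FCS, 37 °C, 5% CO2. […] MTT (4 mg/mL in PBS, diluted 1:10 in medium) for 3 h, lysis in 10% SDS pH 4.1, absorbance 560 nm; viability as % of untreated cells.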

Cholinesterase [8] = molecular target: T2, Cholinesterase (Equus caballus, UniProt P81908); experiment: Inhibition of equine serum butyrylcholinesterase using […] as substrate preincubated for 4.5 mins followed by substrate addition measured after 2.5 mins by Ellman's spectrophotometric method; procedure, shortened: as §3
T2 sequence (P81908 whole entry): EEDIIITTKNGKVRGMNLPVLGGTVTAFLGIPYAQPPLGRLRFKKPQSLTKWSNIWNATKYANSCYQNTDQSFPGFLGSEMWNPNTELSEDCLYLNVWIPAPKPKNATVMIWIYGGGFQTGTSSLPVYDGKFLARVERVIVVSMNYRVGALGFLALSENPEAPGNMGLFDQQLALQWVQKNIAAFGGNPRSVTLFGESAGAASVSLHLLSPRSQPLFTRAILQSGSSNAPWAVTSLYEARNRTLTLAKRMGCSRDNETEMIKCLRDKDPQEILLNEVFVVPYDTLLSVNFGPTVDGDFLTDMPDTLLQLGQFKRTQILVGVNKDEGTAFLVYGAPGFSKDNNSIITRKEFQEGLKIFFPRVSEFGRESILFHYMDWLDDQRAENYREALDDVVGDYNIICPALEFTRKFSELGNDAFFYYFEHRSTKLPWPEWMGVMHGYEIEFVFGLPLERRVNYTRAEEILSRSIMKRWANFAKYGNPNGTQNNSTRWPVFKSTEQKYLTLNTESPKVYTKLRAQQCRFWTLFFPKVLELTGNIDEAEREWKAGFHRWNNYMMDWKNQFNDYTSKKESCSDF

[9] = Antioxidant activity assessed as trolox equivalents of AAPH radical scavenging activity preincubated for 15 mins followed by AAPH addition measured every 60 secs for 90 mins by ORAC assay; type: physicochemical; settings: 1.5 h
Procedure, shortened: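 ORAC-FL: compound (1−5 μM) with fluorescein (300 nM final) in 75 mM phosphate buffer pH 7.4, 15 min at 37 °C, then AAPH (12 mM final). Fluorescence read every 60 s for 90 min (ex 485/em 535 nm). […] Samples in quadruplicate, ≥4 independent runs.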

[10] = Neurotoxicity against mouse HT22 cells assessed as cell viability up to 10 uM after 24 hrs by MTT assay; type: toxicity, cell-based, HT-22; settings: read-out: Activity
Procedure, shortened: (§5)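 Murine hippocampal HT-22 cells in high-glucose DMEM with 10% heat-inactivated FCS, 37 °C, 5% CO2. […] MTT 3 h, SDS lysis, absorbance at 560 nm, viability as % of untreated cells.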

Cholinesterase [11] = molecular target: Cholinesterase (Homo sapiens, UniProt P06276); experiment: Inhibition of human butyrylcholinesterase using […] as substrate preincubated for 30 mins followed by substrate addition measured after 2.5 mins by Ellman's spectrophotometric method; procedure, shortened: as §3
Chain of Cholinesterase (Homo sapiens, UniProt P06276) (P06276 whole entry): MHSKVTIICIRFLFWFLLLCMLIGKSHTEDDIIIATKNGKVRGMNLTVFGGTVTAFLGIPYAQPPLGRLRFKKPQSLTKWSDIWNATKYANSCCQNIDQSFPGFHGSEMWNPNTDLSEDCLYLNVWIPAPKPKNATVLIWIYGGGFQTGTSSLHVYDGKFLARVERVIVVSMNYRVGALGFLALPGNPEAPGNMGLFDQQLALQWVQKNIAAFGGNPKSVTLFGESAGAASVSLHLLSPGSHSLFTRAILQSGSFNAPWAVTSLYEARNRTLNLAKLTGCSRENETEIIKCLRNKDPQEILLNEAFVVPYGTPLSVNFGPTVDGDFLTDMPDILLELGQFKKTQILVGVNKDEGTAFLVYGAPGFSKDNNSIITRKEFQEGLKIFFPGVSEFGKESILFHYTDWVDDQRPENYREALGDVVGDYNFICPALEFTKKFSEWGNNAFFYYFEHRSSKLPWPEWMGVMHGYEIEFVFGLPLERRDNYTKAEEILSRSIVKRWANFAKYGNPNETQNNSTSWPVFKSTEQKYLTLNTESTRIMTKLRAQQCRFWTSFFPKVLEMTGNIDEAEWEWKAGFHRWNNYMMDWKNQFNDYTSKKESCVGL

[12] = molecular target: Cholinesterase (Equus caballus) (UniProt P81908); experiment: as §2, with “assessed as ratio of carbamoylation rate of inhibitor to apparent affinity” for “assessed as apparent affinity”
Acetylcholinesterase [13] = molecular target: T1, Acetylcholinesterase; experiment: Inhibition of human acetylcholinesterase using […] as substrate at 100 uM preincubated for 4.5 mins followed by substrate addition measured after 2.5 mins by Ellman's spectrophotometric method
Cholinesterase [14] = molecular target: T2, Cholinesterase; experiment: Inhibition of equine serum butyrylcholinesterase using […] as substrate preincubated for 30 mins followed by substrate addition measured after 2.5 mins by Ellman's spectrophotometric method
Procedure, shortened: as §3, with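 “assay).” for “assay). Acetyl- or butyrylthiocholine added (452 μM in assay), absorbance at 412 nm after 2.5 min.”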

[15] = molecular target: Cholinesterase (Equus caballus) (UniProt P81908); experiment: Pseudo-irreversible inhibition of equine serum butyrylcholinesterase assessed as half life for carbamoylated enzyme using […] as substrate preincubated for 1 hr followed by 1000 fold dilution; procedure, shortened: as §1
HT-22 [16] = experiment: Neuroprotective activity against glutamate-induced oxycytotic cell death in mouse HT22 cells assessed as cell viability at 5 to 25 uM after 24 hrs by MTT assay; type: functional, cell-based; procedure, shortened: as §5
Acetylcholinesterase [17] = molecular target: T1, Acetylcholinesterase; experiment: Inhibition of human acetylcholinesterase using […] as substrate at 500 uM preincubated for 4.5 mins followed by substrate addition measured after 2.5 mins by Ellman's spectrophotometric method
Acetylcholinesterase [18] = molecular target: T1, Acetylcholinesterase; experiment: Inhibition of human acetylcholinesterase using […] as substrate at 50 uM preincubated for 4.5 mins followed by substrate addition measured after 2.5 mins by Ellman's spectrophotometric method
HT-22 [19] = experiment: Neuroprotective activity against glutamate-induced oxycytotic cell death in mouse HT22 cells assessed as cell viability at 1 uM after 24 hrs by MTT assay; type: functional, cell-based; procedure, shortened: as §4
Acetylcholinesterase [20] = molecular target: T1, Acetylcholinesterase; experiment: Inhibition of human acetylcholinesterase using […] as substrate preincubated for 30 mins followed by substrate addition measured after 2.5 mins by Ellman's spectrophotometric method
Procedure, shortened: as §3, with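 “assay).” for “assay). Acetyl- or butyrylthiocholine added (452 μM in assay), absorbance at 412 nm after 2.5 min.”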

[21] = Neurotoxicity against mouse HT22 cells assessed as decrease in cell viability at 25 uM after 24 hrs by MTT assay; type: toxicity, cell-based; settings: ht-22, 24 h; procedure, shortened: as §5
Acetylcholinesterase [22] = molecular target: T1, Acetylcholinesterase; experiment: Inhibition of human acetylcholinesterase using […] as substrate at 10 uM preincubated for 4.5 mins followed by substrate addition measured after 2.5 mins by Ellman's spectrophotometric method

Chain of Cholinesterase (Equus caballus) (P81908 whole entry): as the sequence (P81908 whole entry) above

Compound: CNC(=O)Oc1ccc2c(c1)[C@]1(C)CCN(C)[C@@H]1N2C
- K [1]: 0.25 h⁻¹
- K [2]: 280 nM
- K [3]: 0.3 min⁻¹

Compound: COc1ccc(C2N(C)Cc3cc(O)ccc3N2C)cc1 (stereo not given)
- IC50 (Acetylcholinesterase [4]): 104 µM
- Activity [5]: Non-toxic
- Activity (HT-22 [6]): inactive
- Activity (HT-22 [7]): Active
- IC50 (Cholinesterase [8]): 39.5 µM
- Activity [9]: 3.7 equiv

Compound: CCCCCCCNC(=O)Oc1ccc2c(c1)CN(C)C(c1cccs1)N2C (stereo not given)
- K [1]: 0.14 h⁻¹
- viability at 24 h [10]: > 80%
- IC50 (Cholinesterase [11]): 0.013 µM
- Ratio [12]: 9.79 µM⁻¹ min⁻¹
- K [2]: 14.3 nM
- Activity [9]: 0.2 equiv
- inhibition (Acetylcholinesterase [13]): 0%
- IC50 (Cholinesterase [14]): 0.014 µM
- T1/2 [15]: 5 h
- K [3]: 0.14 min⁻¹
- Activity (HT-22 [16]): Active

Compound: CCCCCCCNC(=O)Oc1ccc2c(c1)CN(C)C(c1ccc(OC)cc1)N2C (stereo not given)
- viability at 24 h [10]: > 80%
- Ratio [12]: 0.2 µM⁻¹ min⁻¹
- K [2]: 1200 nM
- Activity [9]: 0.5 equiv
- inhibition (Acetylcholinesterase [13]): 14%
- IC50 (Cholinesterase [14]): 0.875 µM
- K [3]: 0.24 min⁻¹
- Activity (HT-22 [16]): Active

Compound: CCCCCCCNC(=O)Oc1ccc2c(c1)CN(C)C(c1ccccc1)N2C (stereo not given)
- K [1]: 0.14 h⁻¹
- viability at 24 h [10]: > 80%
- Ratio [12]: 0.57 µM⁻¹ min⁻¹
- K [2]: 226 nM
- Activity [9]: 0.2 equiv
- inhibition (Acetylcholinesterase [13]): 4%
- IC50 (Cholinesterase [14]): 0.106 µM
- T1/2 [15]: 5 h
- K [3]: 0.13 min⁻¹
- Activity (HT-22 [16]): Active

Compound: COc1cccc(C2N(C)Cc3cc(O)ccc3N2C)c1 (stereo not given)
- inhibition (Acetylcholinesterase [17]): 61%
- IC50 (Cholinesterase [8]): 7.8 µM

Compound: CN1c2ccc(O)cc2CN(Cc2ccccc2)C1c1ccccc1 (stereo not given)
- inhibition (Acetylcholinesterase [18]): 16%
- Activity [5]: Non-toxic
- Activity (HT-22 [6]): inactive
- Activity (HT-22 [7]): Active
- IC50 (Cholinesterase [8]): 14.8 µM
- Activity [9]: 3.9 equiv
- Activity (HT-22 [19]): Active

Compound: CN1Cc2cc(O)ccc2N(C)C1c1ccccc1Cl (stereo not given)
- inhibition (Acetylcholinesterase [17]): 60%
- IC50 (Cholinesterase [8]): 56 µM

Compound: Oc1ccc2nc(-c3ccccc3)ncc2c1
- inhibition (Acetylcholinesterase [17]): 20%
- IC50 (Cholinesterase [8]): 98.1 µM

Compound: CN1Cc2cc(O)ccc2N(C)C1c1ccccc1 (stereo not given)
- IC50 (Acetylcholinesterase [4]): 327 µM
- Activity [5]: Non-toxic
- Activity (HT-22 [7]): Active
- IC50 (Cholinesterase [8]): 39.9 µM
- Activity [9]: 3 equiv

Compound: CN1Cc2cc(O)ccc2N(C)C1c1cccnc1 (stereo not given)
- inhibition (Acetylcholinesterase [17]): 61%
- IC50 (Cholinesterase [8]): 70.7 µM

Compound: CCCCCCCNC(=O)Oc1ccc2c(c1)CN(C)C(c1cc[nH]c1)N2C (stereo not given)
- IC50 (Acetylcholinesterase [20]): 0.852 µM
- IC50 (Cholinesterase [14]): 0.023 µM

Compound: CN1Cc2cc(O)ccc2N(C)C1c1ccc2ccccc2c1 (stereo not given)
- inhibition (Acetylcholinesterase [18]): 9%
- IC50 (Cholinesterase [8]): 16.5 µM

Compound: CCCCCCCNC(=O)Oc1ccc2c(c1)CN(Cc1ccccc1)C(c1ccccc1)N2C (stereo not given)
- viability at 24 h [10]: > 80%
- Activity [21]: Non-toxic
- Activity [9]: 1.7 equiv
- IC50 (Cholinesterase [14]): 0.034 µM
- Activity (HT-22 [16]): Active
- inhibition (Acetylcholinesterase [22]): 17%

Compound: CN1Cc2cc(O)ccc2N(C)C1c1cccs1 (stereo not given)
- IC50 (Acetylcholinesterase [4]): 226 µM
- Activity [5]: Non-toxic
- Activity (HT-22 [7]): Active
- IC50 (Cholinesterase [8]): 63.2 µM
- Activity [9]: 3.4 equiv

Compound: CCCCCCCNC(=O)Oc1ccc2c(c1)CN(C)C(c1ccc(F)cc1)N2C (stereo not given)
- IC50 (Acetylcholinesterase [20]): 1.61 µM
- Ratio [12]: 5.71 µM⁻¹ min⁻¹
- K [2]: 24.5 nM
- IC50 (Cholinesterase [14]): 0.044 µM
- K [3]: 0.14 min⁻¹

Compound: CN1Cc2cc(O)ccc2N(C)C1c1ccsc1 (stereo not given)
- inhibition (Acetylcholinesterase [17]): 52%
- IC50 (Cholinesterase [8]): 194 µM

Compound: CCCCCCCNC(=O)Oc1ccc2c(c1)CN(C)C(c1cccc3ccccc13)N2C (stereo not given)
- Ratio [12]: 1.92 µM⁻¹ min⁻¹
- K [2]: 15.6 nM
- IC50 (Cholinesterase [14]): 36.2 µM
- K [3]: 0.03 min⁻¹
- inhibition (Acetylcholinesterase [22]): 8%

Reference: ChEMBL document CHEMBL3785077 (J Med Chem, 2016)
